Results from ChEMBL document CHEMBL1142438, “Pivaloyloxymethyl-modified isoprenoid bisphosphonates display enhanced inhibition of cellular geranylgeranylation” (Bioorg Med Chem, 2008).
The source made the active and inactive calls. The calls are words filed in the database; no cut-off is given here.

Legend:
K562 [1] = assay: Growth inhibition of human K562 cells after 24 hrs; format: functional; details: K562, 24 h
Method in brief: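 K562 leukaemia cells (ATCC, grown per ATCC protocol), asynchronous suspension cultures at 5 × 10^6 cells/5 ml in fresh medium, exposed to compound for 24 h. Growth followed by 3H-thymidine incorporation. GI50 taken from quadruplicate dose–response curves.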

K562 [2] = assay: Inhibition of Rap1a protein modification in human K562 cells by Western blot relative to lovastatin; format: functional
Method in brief: (§1)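 K562 cells in suspension culture (5 × 10^6 cells/5 ml, fresh medium) exposed 24 h to 1, 2.5, 5, 10, 25 or 50 µM compound. Protein quantified by BCA, resolved on 12% SDS gel, transferred to PVDF, probed for Rap1a with primary then secondary antibody (45 min each), ECL detection.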

K562 [3] = assay: Inhibition of Rap1a protein geranylgernaylation modification in human K562 cells upto 10 uM by Western blot; format: functional, cell-based; method in brief: as §1
K562 [4] = assay: Inhibition of Rap1a protein modification in human K562 cells at 50 uM by Western blot; format: functional, cell-based
Method in brief: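 K562 leukemia suspension cultures (5 × 10^6 cells/5 ml, fresh medium) incubated 24 h with compound, tested over 1, 2.5, 5, 10, 25 and 50 µM. Protein quantified by BCA; lysates run on 12% gel, transferred to PVDF, probed sequentially with primary and secondary antibodies (45 min each) for Rap1a, detected by ECL chemiluminescence.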

[5] = target: T1, Geranylgeranyl pyrophosphate synthase (Homo sapiens) (UniProt O95749); assay: Inhibition of human recombinant GGDPS expressed in BL21 gold bacteria at 100 uM relative to control; design: scale not given: the % may be the effect or the level left
T1 sequence (whole entry): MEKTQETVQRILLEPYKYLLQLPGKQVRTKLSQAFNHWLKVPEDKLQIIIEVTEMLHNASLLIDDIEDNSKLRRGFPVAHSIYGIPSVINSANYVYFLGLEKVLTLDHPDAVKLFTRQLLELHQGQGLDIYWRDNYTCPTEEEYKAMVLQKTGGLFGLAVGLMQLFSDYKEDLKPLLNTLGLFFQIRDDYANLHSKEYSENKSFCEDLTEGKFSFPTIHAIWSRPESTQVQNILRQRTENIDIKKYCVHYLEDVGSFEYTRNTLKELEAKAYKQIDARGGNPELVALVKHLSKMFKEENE
Method in brief: (§2)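 GST-tagged recombinant human GGDPS expressed in BL21 gold E. coli (IPTG induction), glutathione-affinity purified. Reaction: 20 µM FPP, 40 µM [14C]IPP in 50 mM imidazole pH 7.5, 0.5 mM MgCl2, 0.5 mM ZnCl2. 10-min inhibitor preincubation, substrates added together, 1 h at 37 °C. [14C]GGPP extracted into butanol and counted by scintillation; activity as % of control, n = 3.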

[6] = target: T2, Farnesyl pyrophosphate synthase (Homo sapiens) (UniProt P14324); assay: Inhibition of human recombinant FDPS expressed in BL21 gold bacteria at 100 uM relative to control; design: scale not given: the % may be the effect or the level left
T2 sequence (whole entry): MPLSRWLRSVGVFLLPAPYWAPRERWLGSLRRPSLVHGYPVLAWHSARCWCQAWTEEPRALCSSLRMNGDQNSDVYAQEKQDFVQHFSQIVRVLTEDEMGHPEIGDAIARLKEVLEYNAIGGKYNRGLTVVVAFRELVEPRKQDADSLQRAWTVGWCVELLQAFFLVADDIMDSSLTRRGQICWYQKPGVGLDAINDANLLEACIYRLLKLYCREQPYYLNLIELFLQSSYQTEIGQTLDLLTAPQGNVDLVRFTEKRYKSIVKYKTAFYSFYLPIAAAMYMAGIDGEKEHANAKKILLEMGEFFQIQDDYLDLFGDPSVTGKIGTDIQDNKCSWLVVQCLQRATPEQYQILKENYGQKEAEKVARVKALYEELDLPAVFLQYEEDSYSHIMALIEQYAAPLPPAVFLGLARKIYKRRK
Method in brief: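 GST-tagged recombinant human FDPS expressed in BL21 gold E. coli (IPTG induction), glutathione-affinity purified. Reaction: 20 µM GPP, 40 µM [14C]IPP in 50 mM Tris pH 7.7, 10 mM NaF, 2 mM MgCl2, 1 mg/mL BSA. 10-min enzyme–inhibitor preincubation, substrates added, 1 h at 37 °C. Butanol-extracted product counted by scintillation; n = 3.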

[7] = target: T3, Farnesyl pyrophosphate synthase (Homo sapiens, UniProt P14324); assay: Inhibition of human recombinant FDPS expressed in BL21 gold bacteria
T3 sequence (P14324 whole entry): T2 sequence (whole entry)
Method in brief: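 GST-tagged recombinant human enzyme expressed in BL21 gold bacteria (IPTG induction), purified by affinity chromatography or glutathione agarose. Reaction: 20 µM GPP, 40 µM 14C IPP in 50 mM Tris pH 7.7, 10 mM NaF, 2 mM MgCl2, 1 mg/mL BSA. 10-min preincubation with inhibitor, substrates then added; 1 h at 37 °C. Products extracted with saturated butanol; 14C incorporation by scintillation counting; n = 3.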

[8] = target: T1, Geranylgeranyl pyrophosphate synthase (Homo sapiens); assay: Inhibition of human recombinant GGDPS expressed in BL21 gold bacteria at 10 uM relative to control; design: scale not given: the % may be the effect or the level left; method in brief: as §2

SMILES	GI50 (K562 [1]) [µM]	Activity (K562 [2]) [µM]	Activity (K562 [4])	other results
CC(C)=CCC/C(C)=C\CC/C(C)=C/CC(P(=O)(OCOC(=O)C(C)(C)C)OCOC(=O)C(C)(C)C)P(=O)(OCOC(=O)C(C)(C)C)OCOC(=O)C(C)(C)C	2.7	10		
CC(C)=CCC(CC=C(C)C)(P(=O)(OCOC(=O)C(C)(C)C)OCOC(=O)C(C)(C)C)P(=O)(OCOC(=O)C(C)(C)C)OCOC(=O)C(C)(C)C	7.7	5		Activity (K562 [3]): Active
CC(C)=CCC/C(C)=C\CC(C/C=C(\C)CCC=C(C)C)(P(=O)(O)O)P(=O)(O)O	> 100	25		
CC(C)=CCC/C(C)=C/CC(P(=O)(O)O)P(=O)(O)O	> 100	>50	inactive	Activity [5]: 51%; Activity [6]: 11%; IC50 [7]: 20 µM
CC(C)=CCC/C(C)=C\CC(CC=C(C)C)(P(=O)(OCOC(=O)C(C)(C)C)OCOC(=O)C(C)(C)C)P(=O)(OCOC(=O)C(C)(C)C)OCOC(=O)C(C)(C)C	21	5	inactive	Activity (K562 [3]): Active
CC(C)=CCC/C(C)=C/CC(CC=C(C)C)(P(=O)(O)O)P(=O)(O)O	> 100	25		Activity [8]: 38%
CC(C)=CCC/C(C)=C\CC/C(C)=C/CC(P(=O)(O)O)P(=O)(O)O		50		
CC(C)=CCC(CC=C(C)C)(P(=O)(O)O)P(=O)(O)O	> 100	>50	inactive	
CC(C)=CCC/C(C)=C\CC/C(C)=C\CC(P(=O)(O)O)P(=O)(O)O		>50		
CC(C)=CCC/C(C)=C/CC(C/C=C(\C)CCC=C(C)C)(P(=O)(OCOC(=O)C(C)(C)C)OCOC(=O)C(C)(C)C)P(=O)(OCOC(=O)C(C)(C)C)OCOC(=O)C(C)(C)C	58	10		Activity [8]: 96%
CC(C)=CCC/C(C)=C\CC(P(=O)(OCOC(=O)C(C)(C)C)OCOC(=O)C(C)(C)C)P(=O)(OCOC(=O)C(C)(C)C)OCOC(=O)C(C)(C)C	7	>50	inactive	
CC(C)=CCC/C(C)=C\CC(CC=C(C)C)(P(=O)(O)O)P(=O)(O)O	> 100	50	inactive	IC50 [7]: > 100 µM
CC(C)=CCC/C(C)=C\CC(C/C=C(/C)CCC=C(C)C)(P(=O)(O)O)P(=O)(O)O	> 100	25		
CC(C)=CCC/C(C)=C/CC/C(C)=C\CC(P(=O)(O)O)P(=O)(O)O		>50		
CC(C)=CCC/C(C)=C/CC(CC=C(C)C)(P(=O)(OCOC(=O)C(C)(C)C)OCOC(=O)C(C)(C)C)P(=O)(OCOC(=O)C(C)(C)C)OCOC(=O)C(C)(C)C	5.2	1	inactive	Activity [8]: 101%
CC(C)=CCC/C(C)=C\CC/C(C)=C\CC(P(=O)(OCOC(=O)C(C)(C)C)OCOC(=O)C(C)(C)C)P(=O)(OCOC(=O)C(C)(C)C)OCOC(=O)C(C)(C)C	2.9	>50		
CC(C)=CCC/C(C)=C/CC/C(C)=C/CC(P(=O)(O)O)P(=O)(O)O	90	10		Activity [8]: 42%
CC(C)=CCC/C(C)=C/CC(P(=O)(OCOC(=O)C(C)(C)C)OCOC(=O)C(C)(C)C)P(=O)(OCOC(=O)C(C)(C)C)OCOC(=O)C(C)(C)C	8.1	10	inactive	Activity [5]: 100%; Activity [6]: 99%
CC(C)=CCC/C(C)=C\CC(C/C=C(/C)CCC=C(C)C)(P(=O)(OCOC(=O)C(C)(C)C)OCOC(=O)C(C)(C)C)P(=O)(OCOC(=O)C(C)(C)C)OCOC(=O)C(C)(C)C	> 100	10		
CC(C)=CCC/C(C)=C/CC/C(C)=C/CC(P(=O)(OCOC(=O)C(C)(C)C)OCOC(=O)C(C)(C)C)P(=O)(OCOC(=O)C(C)(C)C)OCOC(=O)C(C)(C)C	7.9	10		Activity [8]: 96%
CC(C)=CCC/C(C)=C\CC(P(=O)(O)O)P(=O)(O)O	> 100	>50	inactive	
CC(C)=CCC/C(C)=C\CC(C/C=C(\C)CCC=C(C)C)(P(=O)(OCOC(=O)C(C)(C)C)OCOC(=O)C(C)(C)C)P(=O)(OCOC(=O)C(C)(C)C)OCOC(=O)C(C)(C)C	> 100	25		
CC(C)=CCC/C(C)=C/CC(C/C=C(\C)CCC=C(C)C)(P(=O)(O)O)P(=O)(O)O [DIGERANYL BISPHOSPHONATE]	> 100	25		
CC(C)=CCC/C(C)=C/CC/C(C)=C\CC(P(=O)(OCOC(=O)C(C)(C)C)OCOC(=O)C(C)(C)C)P(=O)(OCOC(=O)C(C)(C)C)OCOC(=O)C(C)(C)C	2	>50		
